Reference: ChEMBL document CHEMBL4038284, “Synthesis of novel quinoline-based 4,5-dihydro-1H-pyrazoles as potential anticancer, antifungal, antibacterial and antiprotozoal agents” (Eur J Med Chem, 2017)

Assays:
Assay type in all cases: functional
TK-10 = test: Growth inhibition of human TK10 cells incubated for 48 hrs by sulforhodamine B assay; settings: TK-10, 48 h; for CC50: read-out: LC50 (the source's name)
Procedure, shortened: (§1)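 NCI 60-line screen. Cells in RPMI-1640 with 5% FBS and 2 mM L-glutamine, preincubated 24 h, then time-zero plates TCA-fixed. Compounds from DMSO stocks given at five final concentrations (100, 10, 1.0, 0.1, 0.01 µM) for 48 h at 37 °C, 5% CO2. Cells fixed with 10% TCA, SRB-stained, read at 515 nm. GI50 is the concentration giving 50% lower net protein increase versus control.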

A498 = test: Growth inhibition of human A498 cells incubated for 48 hrs by sulforhodamine B assay; settings: A498, 48 h; for CC50: read-out: LC50 (the source's name); procedure, shortened: as §1
MOLT-4 = test: Growth inhibition of human MOLT4 cells incubated for 48 hrs by sulforhodamine B assay; settings: MOLT-4, 48 h; for CC50: read-out: LC50 (the source's name); procedure, shortened: as §1
NCI/ADR-RES = test: Growth inhibition of human NCI/ADR-RES cells incubated for 48 hrs by sulforhodamine B assay; settings: for CC50: read-out: LC50 (the source's name); procedure, shortened: as §1
Malme-3M = test: Growth inhibition of human MALME-3M cells incubated for 48 hrs by sulforhodamine B assay
Procedure, shortened: (§2)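 Five-dose NCI SRB assay at 100, 10, 1.0, 0.1 and 0.01 μM for 48 h at 37 °C, 5% CO2. Medium was RPMI-1640 with 5% FBS and 2 mM glutamine. Time-zero plates were TCA-fixed at compound addition, A515 read after SRB staining. GI50 was solved from [(Ti−Tz)/(C−Tz)]×100 = 50. Values beyond the tested range are given as > or <.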

BT-549 = test: Growth inhibition of human BT549 cells incubated for 48 hrs by sulforhodamine B assay; settings: BT-549, 48 h
Procedure, shortened: (§3)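 NCI five-dose SRB assay (100, 10, 1.0, 0.1, 0.01 µM) with 48 h exposure in RPMI-1640 with 5% FBS and 2 mM L-glutamine. Cells fixed with TCA and stained with SRB, read at 515 nm. GI50 is the concentration where [(Ti−Tz)/(C−Tz)]×100 = 50.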

NCI-H23 = test: Growth inhibition of human NCI-H23 cells incubated for 48 hrs by sulforhodamine B assay; settings: NCI-H23, 48 h; procedure, shortened: as §2
HCT-15 = test: Growth inhibition of human HCT15 cells incubated for 48 hrs by sulforhodamine B assay; settings: HCT-15, 48 h; for CC50: read-out: LC50 (the source's name); procedure, shortened: as §1
HT-29 = test: Growth inhibition of human HT-29 cells incubated for 48 hrs by sulforhodamine B assay; settings: HT-29, 48 h; procedure, shortened: as §2
SW-620 = test: Growth inhibition of human SW620 cells incubated for 48 hrs by sulforhodamine B assay; settings: SW-620, 48 h
Procedure, shortened: (§4)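 NCI-60 panel cells grown in RPMI-1640 with 5% FBS and 2 mM L-glutamine, preincubated 24 h at 37 °C/5% CO2. Time-zero plates were TCA-fixed at compound addition. DMSO stocks were diluted in medium and tested at five final concentrations (100, 10, 1.0, 0.1, 0.01 µM) for 48 h. Cells were TCA-fixed, stained with SRB and read at 515 nm. GI50 = 50% lower net protein increase versus control.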

MDA-MB-435 = test: Growth inhibition of human MDA-MB-435 cells incubated for 48 hrs by sulforhodamine B assay; settings: MDA-MB-435, 48 h; procedure, shortened: as §2
SN12C = test: Growth inhibition of human SN12C cells incubated for 48 hrs by sulforhodamine B assay; procedure, shortened: as §4
RPMI-8226 = test: Growth inhibition of human RPMI8226 cells incubated for 48 hrs by sulforhodamine B assay; settings: RPMI-8226, 48 h; for CC50: read-out: LC50 (the source's name); procedure, shortened: as §1
SK-OV-3 = test: Growth inhibition of human SKOV3 cells incubated for 48 hrs by sulforhodamine B assay; settings: SK-OV-3, 48 h; for CC50: read-out: LC50 (the source's name); procedure, shortened: as §1
COLO 205 = test: Growth inhibition of human COLO205 cells incubated for 48 hrs by sulforhodamine B assay; settings: COLO 205, 48 h; procedure, shortened: as §3
U-251 = test: Growth inhibition of human U251 cells incubated for 48 hrs by sulforhodamine B assay; settings: U-251, 48 h; procedure, shortened: as §4
UACC-62 = test: Growth inhibition of human UACC62 cells incubated for 48 hrs by sulforhodamine B assay; settings: UACC-62, 48 h; for CC50: read-out: LC50 (the source's name); procedure, shortened: as §1
OVCAR-4 = test: Growth inhibition of human OVCAR4 cells incubated for 48 hrs by sulforhodamine B assay; settings: OVCAR-4, 48 h; procedure, shortened: as §2
EKVX = test: Growth inhibition of human EKVX cells incubated for 48 hrs by sulforhodamine B assay; procedure, shortened: as §3
DU-145 = test: Growth inhibition of human DU145 cells incubated for 48 hrs by sulforhodamine B assay; settings: DU-145, 48 h; for CC50: read-out: LC50 (the source's name); procedure, shortened: as §3
M14 = test: Growth inhibition of human M14 cells incubated for 48 hrs by sulforhodamine B assay; settings: M14, 48 h; procedure, shortened: as §2
NCI-H226 = test: Growth inhibition of human NCI-H226 cells incubated for 48 hrs by sulforhodamine B assay; settings: NCI-H226, 48 h; for CC50: read-out: LC50 (the source's name); procedure, shortened: as §1
SF-295 = test: Growth inhibition of human SF295 cells incubated for 48 hrs by sulforhodamine B assay; settings: SF-295, 48 h; procedure, shortened: as §2
UO-31 = test: Growth inhibition of human UO31 cells incubated for 48 hrs by sulforhodamine B assay; settings: UO-31, 48 h; procedure, shortened: as §4
HCT-116 = test: Growth inhibition of human HCT116 cells incubated for 48 hrs by sulforhodamine B assay; settings: HCT-116, 48 h; procedure, shortened: as §3
IGROV-1 = test: Growth inhibition of human IGROV1 cells incubated for 48 hrs by sulforhodamine B assay; settings: IGROV-1, 48 h; for CC50: read-out: LC50 (the source's name); procedure, shortened: as §1
SK-MEL-28 = test: Growth inhibition of human SK-MEL-28 cells incubated for 48 hrs by sulforhodamine B assay; settings: SK-MEL-28, 48 h; procedure, shortened: as §4
HOP-92 = test: Growth inhibition of human HOP92 cells incubated for 48 hrs by sulforhodamine B assay; settings: HOP-92, 48 h; procedure, shortened: as §2
SNB-19 = test: Growth inhibition of human SNB19 cells incubated for 48 hrs by sulforhodamine B assay; settings: SNB-19, 48 h; procedure, shortened: as §4
OVCAR-8 = test: Growth inhibition of human OVCAR8 cells incubated for 48 hrs by sulforhodamine B assay; settings: OVCAR-8, 48 h; procedure, shortened: as §2
MCF7 = test: Growth inhibition of human MCF7 cells incubated for 48 hrs by sulforhodamine B assay; settings: MCF7, 48 h; for CC50: read-out: LC50 (the source's name); procedure, shortened: as §1
[1] = read-out: LC50 (the source's name)

Structure (SMILES): COc1ccc(C2=NN(C=O)C(c3cccc(Nc4ccnc5cc(Cl)ccc45)c3)C2)cc1 (stereo not drawn)
- GI50 (TK-10): 4.24 µM
- CC50 (TK-10): 61.7 µM
- GI50 (A498): 1.35 µM
- CC50 (A498): > 100 µM
- GI50 (MOLT-4): 2.37 µM
- CC50 (MOLT-4): > 100 µM
- GI50 (NCI/ADR-RES): 1.66 µM
- CC50 (NCI/ADR-RES): > 100 µM
- GI50 (Malme-3M): 2.04 µM
- CC50 (Malme-3M; [1]): > 100 µM
- GI50 (BT-549): 1.93 µM
- CC50 (BT-549; [1]): > 100 µM
- GI50 (NCI-H23): 1.87 µM
- CC50 (NCI-H23; [1]): > 100 µM
- GI50 (HCT-15): 2.13 µM
- CC50 (HCT-15): > 100 µM
- GI50 (HT-29): 1.65 µM
- LC50 (HT-29): 67.4 µM
- GI50 (SW-620): 1.73 µM
- CC50 (SW-620; [1]): > 100 µM
- GI50 (MDA-MB-435): 0.37 µM
- CC50 (MDA-MB-435; [1]): > 100 µM
- GI50 (SN12C): 4.45 µM
- CC50 (SN12C; [1]): > 100 µM
- GI50 (RPMI-8226): 1.36 µM
- CC50 (RPMI-8226): > 100 µM
- GI50 (SK-OV-3): 3.33 µM
- CC50 (SK-OV-3): > 100 µM
- GI50 (COLO 205): 2.4 µM
- CC50 (COLO 205; [1]): 60.6 µM
- GI50 (U-251): 2.77 µM
- CC50 (U-251; [1]): 51.1 µM
- GI50 (UACC-62): 2.41 µM
- CC50 (UACC-62): 68.1 µM
- GI50 (OVCAR-4): 1.54 µM
- CC50 (OVCAR-4; [1]): > 100 µM
- GI50 (EKVX): 2.81 µM
- LC50 (EKVX): > 100 µM
- GI50 (DU-145): 3.62 µM
- CC50 (DU-145): > 100 µM
- GI50 (M14): 2.34 µM
- CC50 (M14; [1]): 67.5 µM
- GI50 (NCI-H226): 3.13 µM
- CC50 (NCI-H226): > 100 µM
- GI50 (SF-295): 1.24 µM
- CC50 (SF-295; [1]): > 100 µM
- GI50 (UO-31): 3.25 µM
- CC50 (UO-31; [1]): > 100 µM
- GI50 (HCT-116): 1.84 µM
- LC50 (concentration killing 50% of cells) (HCT-116): 24.3 µM
- GI50 (IGROV-1): 3.71 µM
- CC50 (IGROV-1): > 100 µM
- GI50 (SK-MEL-28): 8.12 µM
- CC50 (SK-MEL-28; [1]): 67.1 µM
- GI50 (HOP-92): 3.41 µM
- LC50 (concentration giving 50% net cell kill) (HOP-92): > 100 µM
- GI50 (SNB-19): 5.11 µM
- CC50 (SNB-19; [1]): > 100 µM
- GI50 (OVCAR-8): 3.29 µM
- LC50 (concentration causing 50% net cell kill) (OVCAR-8): > 100 µM
- GI50 (MCF7): 1.59 µM
- CC50 (MCF7): > 100 µM

Structure (SMILES): COc1cccc2c1C(=O)c1c(O)c3c(c(O)c1C2=O)C[C@@](O)(C(=O)CO)C[C@@H]3O[C@H]1C[C@H](N)[C@H](O)[C@H](C)O1 [DOXORUBICIN]
- GI50 (TK-10): 0.38 µM
- CC50 (TK-10): 90 µM
- GI50 (A498): 0.1 µM
- CC50 (A498): 1.9 µM
- GI50 (MOLT-4): 0.03 µM
- CC50 (MOLT-4): 100 µM
- CC50 (NCI/ADR-RES): 100 µM
- GI50 (Malme-3M): 0.12 µM
- GI50 (BT-549): 0.23 µM
- GI50 (NCI-H23): 0.15 µM
- CC50 (HCT-15): 100 µM
- GI50 (HT-29): 0.12 µM
- GI50 (SW-620): 0.09 µM
- GI50 (MDA-MB-435): 0.25 µM
- GI50 (SN12C): 0.07 µM
- GI50 (RPMI-8226): 0.08 µM
- CC50 (RPMI-8226): 100 µM
- GI50 (SK-OV-3): 0.22 µM
- CC50 (SK-OV-3): 100 µM
- GI50 (COLO 205): 0.18 µM
- GI50 (U-251): 0.04 µM
- GI50 (UACC-62): 0.14 µM
- CC50 (UACC-62): 1.31 µM
- GI50 (OVCAR-4): 0.37 µM
- GI50 (EKVX): 0.41 µM
- GI50 (DU-145): 0.11 µM
- CC50 (DU-145): 100 µM
- GI50 (M14): 0.18 µM
- GI50 (NCI-H226): 0.05 µM
- CC50 (NCI-H226): 6.4 µM
- GI50 (SF-295): 0.1 µM
- GI50 (UO-31): 0.49 µM
- GI50 (HCT-116): 0.08 µM
- GI50 (IGROV-1): 0.17 µM
- CC50 (IGROV-1): 100 µM
- GI50 (SK-MEL-28): 0.21 µM
- GI50 (HOP-92): 0.1 µM
- GI50 (SNB-19): 0.04 µM
- GI50 (OVCAR-8): 0.1 µM
- GI50 (MCF7): 0.04 µM
- CC50 (MCF7): 64.1 µM
